Measured values from ChEMBL document CHEMBL3632558, “Synthesis, antimycobacterial and antibacterial activity of l-[(1R,2S)-2-fluorocyclopropyl]naphthyridone derivatives containing an oxime-functionalized pyrrolidine moiety” (2015).
Converted amounts (≈) assume the structure as drawn.

How the values were obtained:
Type in all cases: functional
Enterococcus faecalis [1] = assay: Antibacterial activity against Enterococcus faecalis 14-2 after 18 to 24 hrs
In short: (§1)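 MIC by standard NCCLS reference procedure (M100-S11); lowest concentration of compound inhibiting visible bacterial growth after incubation at 35 °C for 18–24 h, read as complete inhibition of growth. Ciprofloxacin, levofloxacin and moxifloxacin run alongside as reference agents.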

Enterococcus faecium [2] = assay: Antibacterial activity against Enterococcus faecium 14-1 after 18 to 24 hrs; in short: as §1
Enterococcus faecium [3] = assay: Antibacterial activity against Enterococcus faecium 14-2 after 18 to 24 hrs; in short: as §1
Enterococcus faecium [4] = assay: Antibacterial activity against Enterococcus faecium 14-5 after 18 to 24 hrs; in short: as §1
Enterococcus faecium [5] = assay: Antibacterial activity against Enterococcus faecium 14-6 after 18 to 24 hrs; in short: as §1
[6] = tested on: Mycobacterium tuberculosis; assay: Antimycobacterial activity against Mycobacterium tuberculosis H37Rv ATCC 27294 by alamar blue assay
In short: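 Microplate Alamar Blue Assay; MIC is the lowest concentration giving ≥90% reduction in fluorescence relative to the mean of replicate bacterium-only controls. MDR strain 6133 is resistant to isoniazid and rifampicin.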

Escherichia coli [7] = assay: Antibacterial activity against Escherichia coli ATCC 25922 after 18 to 24 hrs; in short: as §1
Escherichia coli [8] = assay: Antibacterial activity against ESBL-positive Escherichia coli 14-1 after 18 to 24 hrs; in short: as §1
Escherichia coli [9] = assay: Antibacterial activity against ESBL-positive Escherichia coli 14-2 after 18 to 24 hrs; in short: as §1
Escherichia coli [10] = assay: Antibacterial activity against Escherichia coli 14-1 after 18 to 24 hrs; in short: as §1
Escherichia coli [11] = assay: Antibacterial activity against Escherichia coli 14-2 after 18 to 24 hrs; in short: as §1
Klebsiella pneumoniae [12] = assay: Antibacterial activity against ESBL-positive Klebsiella pneumoniae 14-17 after 18 to 24 hrs; in short: as §1
Klebsiella pneumoniae [13] = assay: Antibacterial activity against ESBL-positive Klebsiella pneumoniae 14-18 after 18 to 24 hrs; in short: as §1
Klebsiella pneumoniae [14] = assay: Antibacterial activity against ESBL-positive Klebsiella pneumoniae 14-19 after 18 to 24 hrs; in short: as §1
Klebsiella pneumoniae [15] = assay: Antibacterial activity against Klebsiella pneumoniae 14-1 after 18 to 24 hrs; in short: as §1
Klebsiella pneumoniae [16] = assay: Antibacterial activity against Klebsiella pneumoniae 14-2 after 18 to 24 hrs; in short: as §1
Klebsiella pneumoniae [17] = assay: Antibacterial activity against Klebsiella pneumoniae 14-3 after 18 to 24 hrs; in short: as §1
Klebsiella pneumoniae [18] = assay: Antibacterial activity against Klebsiella pneumoniae 14-4 after 18 to 24 hrs; in short: as §1
Pseudomonas aeruginosa [19] = assay: Antibacterial activity against Pseudomonas aeruginosa ATCC 27853 after 18 to 24 hrs; in short: as §1
Pseudomonas aeruginosa [20] = assay: Antibacterial activity against Pseudomonas aeruginosa 14-9 after 18 to 24 hrs; in short: as §1
Pseudomonas aeruginosa [21] = assay: Antibacterial activity against Pseudomonas aeruginosa 14-14 after 18 to 24 hrs; in short: as §1
Pseudomonas aeruginosa [22] = assay: Antibacterial activity against Pseudomonas aeruginosa 14-15 after 18 to 24 hrs; in short: as §1
Pseudomonas aeruginosa [23] = assay: Antibacterial activity against Pseudomonas aeruginosa 14-16 after 18 to 24 hrs; in short: as §1
Pseudomonas aeruginosa [24] = assay: Antibacterial activity against Pseudomonas aeruginosa 14-19 after 18 to 24 hrs; in short: as §1
Staphylococcus aureus [25] = assay: Antibacterial activity against Staphylococcus aureus CMCC 26003 after 18 to 24 hrs; in short: as §1
Staphylococcus aureus [26] = assay: Antibacterial activity against methicillin-sensitive Staphylococcus aureus 14-1 after 18 to 24 hrs; in short: as §1
Staphylococcus aureus [27] = assay: Antibacterial activity against methicillin-sensitive Staphylococcus aureus 14-2 after 18 to 24 hrs; in short: as §1
Staphylococcus aureus [28] = assay: Antibacterial activity against methicillin-sensitive Staphylococcus aureus 14-3 after 18 to 24 hrs; in short: as §1
Staphylococcus aureus [29] = assay: Antibacterial activity against methicillin-sensitive Staphylococcus aureus 14-4 after 18 to 24 hrs; in short: as §1
Staphylococcus aureus [30] = assay: Antibacterial activity against methicillin-resistant Staphylococcus aureus 14-4 after 18 to 24 hrs
Staphylococcus aureus [31] = assay: Antibacterial activity against methicillin-resistant Staphylococcus aureus 14-5 after 18 to 24 hrs
[32] = tested on: Staphylococcus epidermidis; assay: Antibacterial activity against methicillin-sensitive Staphylococcus epidermidis 14-2 after 18 to 24 hrs; in short: as §1
[33] = tested on: Staphylococcus epidermidis; assay: Antibacterial activity against methicillin-resistant Staphylococcus epidermidis 14-21 after 18 to 24 hrs
[34] = tested on: Staphylococcus epidermidis; assay: Antibacterial activity against methicillin-resistant Staphylococcus epidermidis 14-22 after 18 to 24 hrs
[35] = tested on: Staphylococcus epidermidis; assay: Antibacterial activity against methicillin-resistant Staphylococcus epidermidis 14-37 after 18 to 24 hrs
[36] = tested on: Staphylococcus epidermidis; assay: Antibacterial activity against methicillin-resistant Staphylococcus epidermidis 14-39 after 18 to 24 hrs
Streptococcus pneumoniae = assay: Antibacterial activity against Streptococcus pneumoniae ATCC 19615 after 18 to 24 hrs; in short: as §1
Enterococcus faecalis [37] = assay: Antibacterial activity against Enterococcus faecalis 14-1 after 18 to 24 hrs; in short: as §1

Work on `NC1CN(c2nc3c(cc2F)c(=O)c(C(=O)O)cn3[C@@H]2C[C@@H]2F)C/C1=N\OCc1ccccc1` (stereo partly drawn) yielded an MIC (Enterococcus faecalis [1]) of 1 µg/mL (≈ 2.13 µM), an MIC (Enterococcus faecium [2]) of 64 µg/mL (≈ 136 µM) and an MIC (Enterococcus faecium [3]) of 64 µg/mL (≈ 136 µM). The MIC (Enterococcus faecium [4]) was 128 µg/mL (≈ 273 µM), the MIC (Enterococcus faecium [5]) was > 128 µg/mL and the MIC90 [6] was 1.92 µg/mL (≈ 4.09 µM). The MIC (Escherichia coli [7]) was 0.5 µg/mL (≈ 1.07 µM), the MIC (Escherichia coli [8]) was 128 µg/mL (≈ 273 µM) and the MIC (Escherichia coli [9]) was > 128 µg/mL. The MIC (Escherichia coli [10]) was > 128 µg/mL, the MIC (Escherichia coli [11]) was > 128 µg/mL and the MIC (Klebsiella pneumoniae [12]) was 32 µg/mL (≈ 68.2 µM). For the same molecule, the MIC (Klebsiella pneumoniae [13]) was 32 µg/mL (≈ 68.2 µM), the MIC (Klebsiella pneumoniae [14]) was > 128 µg/mL and the MIC (Klebsiella pneumoniae [15]) was > 128 µg/mL. For the same molecule, the MIC (Klebsiella pneumoniae [16]) was > 128 µg/mL, the MIC (Klebsiella pneumoniae [17]) was > 128 µg/mL and the MIC (Klebsiella pneumoniae [18]) was > 128 µg/mL. It also gave an MIC (Pseudomonas aeruginosa [19]) of 16 µg/mL (≈ 34.1 µM), an MIC (Pseudomonas aeruginosa [20]) of 32 µg/mL (≈ 68.2 µM) and an MIC (Pseudomonas aeruginosa [21]) of 32 µg/mL (≈ 68.2 µM). For the same molecule, the MIC (Pseudomonas aeruginosa [22]) was 32 µg/mL (≈ 68.2 µM), the MIC (Pseudomonas aeruginosa [23]) was 32 µg/mL (≈ 68.2 µM) and the MIC (Pseudomonas aeruginosa [24]) was 32 µg/mL (≈ 68.2 µM). For the same molecule, the MIC (Staphylococcus aureus [25]) was < 0.008 µg/mL, the MIC (Staphylococcus aureus [26]) was 16 µg/mL (≈ 34.1 µM) and the MIC (Staphylococcus aureus [27]) was < 0.008 µg/mL. The MIC (Staphylococcus aureus [28]) was 0.5 µg/mL (≈ 1.07 µM), the MIC (Staphylococcus aureus [29]) was 1 µg/mL (≈ 2.13 µM) and the MIC (Staphylococcus aureus [30]) was 32 µg/mL (≈ 68.2 µM). The MIC (Staphylococcus aureus [31]) was 64 µg/mL (≈ 136 µM), the MIC [32] was 64 µg/mL (≈ 136 µM) and the MIC [33] was 32 µg/mL (≈ 68.2 µM). The MIC [34] was 32 µg/mL (≈ 68.2 µM), the MIC [35] was 64 µg/mL (≈ 136 µM) and the MIC [36] was 64 µg/mL (≈ 136 µM). It also gave an MIC (Streptococcus pneumoniae) of 0.5 µg/mL (≈ 1.07 µM) and an MIC (Enterococcus faecalis [37]) of 64 µg/mL (≈ 136 µM).
